High-throughput results (PubChem BioAssay)
Most compounds without a hit are left out; they make up all but 0.72% or so of the library.
hIAP inh: blocks human intestinal alkaline phosphatase; P09923; purified IAP, CDP-Star luminescence, 30 min; inhibition, % at 10 µM; hit rate 0.12% among 330,000; AID 2544;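 active = inhibition reaching a set limit with compound at 10 µM in the primary screen, cut at about 35% in these data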
mIAP activ: mouse IAP activation. muIAP, CDP-Star luminescence, 30 min; hits give high values; 1 = vehicle-only enzyme signal, 0 = enzyme-free wells. activation factor at 10 µM. hit rate 0.24% among 330,000. AID 2805;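 active = activation factor of at least 2 at 20 µM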
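Assay system: mouse IAP enzyme; Reagent: CDP-Star chemiluminescent phosphatase substrate; Compound: DMSO-dissolved test compounds; Incubation: 30 min, room temperature; Technique: luminescence from enzymatic CDP-Star hydrolysis; Controls: DMSO-only wells and no-enzyme negative control.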
hIAP act: human IAP activation; activation factor at 10 µM; AID 2524; purified human IAP, CDP-Star luminescence, 30 min; hits give high values; 1 = vehicle-only enzyme, 0 = enzyme-free background; hit rate 0.16% among 330,000;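 active = activation factor of the enzyme at least 2-fold when tested at 20 µM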
mIAP inh: mouse IAP inhibition. hit rate 0.2% among 330,000. inhibition, % at 10 µM. purified mouse IAP, CDP-Star luminescence, 30 min;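 active = inhibition of at least 40% at 10 µM in the primary screen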
bIAP inh: intestinal alkaline phosphatase (bovine) inhibition | purified bovine IAP, CDP-star luminescence, 30 min | inhibition, % at 20 µM | 190,000 tested, under 10 active | AID 1019;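 active = over 50% inhibition of intestinal alkaline phosphatase at 20 µM in the single-dose screen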
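Incubation: 30 min reaction at room temperature / Material: purified bovine intestinal alkaline phosphatase (IAP) enzyme / Input: enzyme at 1/65,000,000 dilution / Dosing: 20 µM single dose / Signal: CDP-star luminescence signal / Reagent: CDP-star chemiluminescent phosphatase substrate, 30 µM final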
bIAP act: intestinal alkaline phosphatase (bovine) activation | purified bovine IAP, CDP-star luminescence, 30 min; hits give high values; fold of DMSO-control signal, blank-subtracted | activation factor at 20 µM | hit rate 0.17% among 200,000 | AID 1016;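 active = activation factor of 2 or more at 20 µM, a signal rise over negative controls twice the positive control's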
mIAP inh confirm: mouse IAP inhibition confirmation. shares compounds with mIAP inh. inhibition, % at 10 µM. AID 434971. hit rate 4.7% among 11,000. purified mouse IAP, CDP-Star luminescence, 30 min;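 active = inhibition of at least 40% at 10 µM in either of the two replicates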
Numbers stand for hits.

For CC(C)C1Nc2ccc(S(N)(=O)=O)cc2C2C=CCC21 (centres undefined) the results were hIAP inh inactive, mIAP activ inactive, hIAP act inactive, mIAP inh 48.1, bIAP inh inactive, bIAP act inactive and mIAP inh confirm 44.9.
CCOC(=O)C(C)Sc1nc2c(c(=O)[nH]c(=O)n2C)n1C/C=C(/C)Cl (centres undefined) was read as hIAP inh inactive, mIAP activ inactive, hIAP act inactive, mIAP inh 67.6, bIAP inh inactive, bIAP act inactive and mIAP inh confirm 70.7.
`Cc1oc(-c2ccc(Cl)cc2)cc1-c1nn2c(-c3ccoc3C)nnc2s1` gave hIAP inh inactive, mIAP activ inactive, hIAP act inactive, mIAP inh 41.4, bIAP inh inactive, bIAP act inactive and mIAP inh confirm 49.1.
`Cc1ccc(CNC(=O)C2(NC(=O)Nc3ccc(C)cc3)CCCCC2)cc1` gave hIAP inh inactive, mIAP activ 6.62, hIAP act inactive, mIAP inh inactive, bIAP inh inactive, bIAP act inactive and mIAP inh confirm inactive.
Screening CSc1ccc(S(=O)(=O)Nc2ccc(S(=O)(=O)Nc3ccc(C)cc3)cc2)cc1 returned hIAP inh inactive, mIAP activ inactive, hIAP act inactive, mIAP inh inactive, bIAP inh inactive and bIAP act inactive.
`CSc1ccc(/C=N/Nc2nc(C)cc(=O)[nH]2)cc1` gave hIAP inh inactive, mIAP activ inactive, hIAP act inactive, mIAP inh inactive, bIAP inh inactive and bIAP act inactive.
O=C1/C(=C/c2ccco2)SC(=S)N1CC1CCCO1 (centres undefined) was read as hIAP inh inactive, mIAP activ inactive, hIAP act inactive, mIAP inh 48.0 and mIAP inh confirm 54.3.
Nc1nnc(-c2ccco2)s1 was read as hIAP inh inactive, mIAP activ inactive, hIAP act inactive, mIAP inh 60.3, bIAP inh inactive, bIAP act inactive and mIAP inh confirm 65.6.
O=C(COC(=O)c1ccccc1)Nc1ncc([N+](=O)[O-])s1 was read as hIAP inh inactive, mIAP activ inactive, hIAP act inactive, mIAP inh 67.4 and mIAP inh confirm 72.2.
O=C(NCC1CCCN1S(=O)(=O)c1cccs1)c1ccc([N+](=O)[O-])cc1 (centres undefined) was read as hIAP inh inactive, mIAP activ inactive, hIAP act inactive and mIAP inh inactive.
For Cc1cc(-c2ccco2)n(-c2ccccc2)n1 the results were hIAP inh inactive, mIAP activ inactive, hIAP act inactive, mIAP inh inactive, bIAP inh inactive and bIAP act inactive.
Screening CCCSc1cc(NCCOC(=O)CCC)c([N+](=O)[O-])c2nonc12 returned hIAP inh inactive, mIAP activ inactive, hIAP act inactive, mIAP inh inactive and bIAP act inactive.
COc1ccc(OCC(=O)N2CCC3(CC2)CC(=O)c2ccccc2O3)cc1 was read as hIAP inh inactive, mIAP activ inactive, hIAP act inactive and mIAP inh inactive.
For CCOc1ccc(S(=O)(=O)Nc2ccc(O)c(Sc3ncn[nH]3)c2)cc1 the results were hIAP inh inactive, mIAP activ inactive, hIAP act inactive, mIAP inh 44.2, bIAP inh inactive, bIAP act inactive and mIAP inh confirm 62.0.
For O=C(CSc1n[nH]c(-c2ccccc2)n1)c1ccc(O)c(O)c1 the results were hIAP inh inactive, mIAP activ inactive, hIAP act inactive, mIAP inh 65, bIAP act inactive and mIAP inh confirm 69.
CC(=O)c1sc2nc(-c3ccco3)ccc2c1N was read as hIAP inh inactive, mIAP activ inactive, hIAP act inactive, mIAP inh 59 and mIAP inh confirm 63.
`O=C(N/N=C/c1ccc[nH]1)c1cccc(Br)c1` gave hIAP inh inactive, mIAP activ inactive, hIAP act inactive, mIAP inh inactive, bIAP inh inactive and bIAP act inactive.
